From ChEMBL document CHEMBL1629571, “High prevalence of plasmid-mediated quinolone resistance determinants qnr, aac(6')-Ib-cr, and qepA among ceftiofur-resistant Enterobacteriaceae isolates from companion and food-producing animals” (2009)
≈ marks a conversion by molar mass, not a printed value.

What was measured:
Klebsiella pneumoniae [1] = test: Antimicrobial activity against Klebsiella pneumoniae D10 expressing aac(6')-Ib-cr, qnrB4, CTX-M-1G and DHA-1 genes by agar dilution method; assay type: functional
Escherichia coli [2] = test: Antimicrobial activity against Escherichia coli PA11 expressing aac(6')-Ib-cr, qnrS1 and qepA genes by agar dilution method; assay type: functional
How it was run: (§1)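 Agar dilution MICs per CLSI guidelines, with E. coli ATCC 25922 as the quality-control strain. Isolates were ceftiofur-resistant (MIC ≥ 8 μg/ml) Enterobacteriaceae from diseased companion or food-producing animals in Guangdong, China. They were identified biochemically and with Biolog Microlog, and PMQR and β-lactamase genes were typed by PCR and sequencing.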

Escherichia coli [3] = test: Antimicrobial activity against Escherichia coli J53 transformed with pHND1 carrying DHA-1 gene by agar dilution method; assay type: functional
How it was run: (§2)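 Transconjugants came from liquid mating of qnr-positive donors into E. coli J53Azi^r. They were selected on tryptic soy agar with sodium azide (100 μg/ml) plus sulfamethoxazole (300 μg/ml) or ampicillin (100 μg/ml). MICs were determined by CLSI agar dilution, with E. coli ATCC 25922 as the quality control strain.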

Escherichia coli [4] = test: Antimicrobial activity against Escherichia coli Du19 expressing qnrB6 and CTX-M-9G genes by agar dilution method; assay type: functional; how it was run: as §1
Citrobacter freundii [5] = test: Antimicrobial activity against Citrobacter freundii D26 expressing qnrB6 and CTX-M-9G genes by agar dilution method; assay type: functional; how it was run: as §1
Escherichia coli [6] = test: Antimicrobial activity against Escherichia coli J53 transformed with pHND2 carrying qnrB6 and CTX-M-9G genes by agar dilution method
Escherichia coli [7] = test: Antimicrobial activity against Escherichia coli J53 by agar dilution method; assay type: functional
Klebsiella pneumoniae [8] = test: Antimicrobial activity against Klebsiella pneumoniae D24 expressing qnrB6 and CTX-M-9G genes by agar dilution method
Escherichia coli [9] = test: Antimicrobial activity against Escherichia coli J53 transformed with pHND3 carrying qnrB6 gene by agar dilution method; assay type: functional; how it was run: as §2
Escherichia coli [10] = test: Antimicrobial activity against Escherichia coli J53 transformed with pHNDU1 carrying qnrB6 gene by agar dilution method; assay type: functional; how it was run: as §2
Escherichia coli [11] = test: Antimicrobial activity against Escherichia coli J53 transformed with pHNPA1 carrying qnrB6 gene by agar dilution method
Escherichia coli [12] = test: Antimicrobial activity against Escherichia coli J53 transformed with pHND1 carrying DHA-1 gene by Etest; assay type: functional
Citrobacter freundii [13] = test: Antimicrobial activity against Citrobacter freundii D26 expressing qnrB6 and CTX-M-9G genes by Etest; assay type: functional
Escherichia coli [14] = test: Antimicrobial activity against Escherichia coli PA11 expressing aac(6')-Ib-cr, qnrS1 and qepA genes by Etest; assay type: functional
Klebsiella pneumoniae [15] = test: Antimicrobial activity against Klebsiella pneumoniae D10 expressing aac(6')-Ib-cr, qnrB4, CTX-M-1G and DHA-1 genes by Etest; assay type: functional
Escherichia coli [16] = test: Antimicrobial activity against Escherichia coli Du19 expressing qnrB6 and CTX-M-9G genes by Etest; assay type: functional
Escherichia coli [17] = test: Antimicrobial activity against Escherichia coli J53 transformed with pHNDU1 carrying qnrB6 gene by Etest; assay type: functional
Escherichia coli [18] = test: Antimicrobial activity against Escherichia coli J53 transformed with pHND2 carrying qnrB6 and CTX-M-9G genes by Etest; assay type: functional
Klebsiella pneumoniae [19] = test: Antimicrobial activity against Klebsiella pneumoniae C1 expressing aac(6')-Ib-cr gene by agar dilution method
Klebsiella pneumoniae [20] = test: Antimicrobial activity against Klebsiella pneumoniae D24 expressing aac(6')-Ib-cr and CTX-M-9G genes by Etest
Escherichia coli [21] = test: Antimicrobial activity against Escherichia coli PA14 expressing aac(6')-Ib-cr and qepA genes by agar dilution method
Escherichia coli [22] = test: Antimicrobial activity against Escherichia coli Chi197 expressing aac(6')-Ib-cr and CTX-M-9G genes by agar dilution method
Escherichia coli [23] = test: Antimicrobial activity against Escherichia coli PA09 expressing aac(6')-Ib-cr gene by agar dilution method
Escherichia coli [24] = test: Antimicrobial activity against Escherichia coli D71 expressing qepA, CTX-M-1G and CTX-M-9G genes by agar dilution method
Klebsiella pneumoniae [25] = test: Antimicrobial activity against Klebsiella pneumoniae C7 expressing aac(6')-Ib-cr gene by agar dilution method
Escherichia coli [26] = test: Antimicrobial activity against Escherichia coli P498 expressing qnrS1 gene by agar dilution method

| Compound | MIC (Klebsiella pneumoniae [1]) [µg/mL] | MIC (Escherichia coli [2]) [µg/mL] | MIC (Escherichia coli [3]) [µg/mL] | MIC (Escherichia coli [4]) [µg/mL] | MIC (Citrobacter freundii [5]) [µg/mL] | MIC (Escherichia coli [6]) [µg/mL] | MIC (Escherichia coli [7]) [µg/mL] | MIC (Klebsiella pneumoniae [8]) [µg/mL] | MIC (Escherichia coli [9]) [µg/mL] | MIC (Escherichia coli [10]) [µg/mL] | MIC (Escherichia coli [11]) [µg/mL] | other results |
| --- | --- | --- | --- | --- | --- | --- | --- | --- | --- | --- | --- | --- |
| O=C(N[C@H](CO)[C@H](O)c1ccc([N+](=O)[O-])cc1)C(Cl)Cl [CHLORAMPHENICOL] | > 128 | > 256 | > 128 | > 128 | 64 (≈ 198 µM) | > 128 | 8 (≈ 24.8 µM) | > 128 | 8 (≈ 24.8 µM) | > 128 | – | – |
| COc1cc(Cc2cnc(N)nc2N)cc(OC)c1OC [TRIMETHOPRIM] | > 256 | > 256 | > 256 | > 256 | > 256 | > 256 | 0.25 (≈ 0.861 µM) | > 256 | > 256 | 0.5 (≈ 1.72 µM) | > 256 | – |
| CO/N=C(\C(=O)N[C@@H]1C(=O)N2C(C(=O)O)=C(CSC(=O)c3ccco3)CS[C@H]12)c1csc(N)n1 [CEFTIOFUR] | 128 (≈ 244 µM) | > 128 | 0.5 (≈ 0.955 µM) | 128 (≈ 244 µM) | 128 (≈ 244 µM) | 64 (≈ 122 µM) | 0.25 (≈ 0.477 µM) | > 128 | 0.25 (≈ 0.477 µM) | 0.25 (≈ 0.477 µM) | 0.5 (≈ 0.955 µM) | – |
| CO/N=C(\C(=O)N[C@@H]1C(=O)N2C(C(=O)O)=C(COC(C)=O)CS[C@H]12)c1csc(N)n1 [CEFOTAXIME] | 128 (≈ 281 µM) | 16 (≈ 35.1 µM) | 0.125 (≈ 0.274 µM) | 128 (≈ 281 µM) | 64 (≈ 141 µM) | 32 (≈ 70.3 µM) | 0.06 (≈ 0.132 µM) | 64 (≈ 141 µM) | 0.06 (≈ 0.132 µM) | 1 (≈ 2.2 µM) | 0.5 (≈ 1.1 µM) | – |
| Cc1cc(NS(=O)(=O)c2ccc(N)cc2)no1 [SULFAMETHOXAZOLE] | > 256 | > 256 | > 256 | > 256 | > 256 | > 256 | 16 (≈ 63.2 µM) | > 256 | 4 (≈ 15.8 µM) | 128 (≈ 505 µM) | > 256 | – |
| NCC[C@H](O)C(=O)N[C@@H]1C[C@H](N)[C@@H](O[C@H]2O[C@H](CN)[C@@H](O)[C@H](O)[C@H]2O)[C@H](O)[C@H]1O[C@H]1O[C@H](CO)[C@@H](O)[C@H](N)[C@H]1O [AMIKACIN] | > 128 | > 256 | > 128 | > 128 | > 128 | 0.5 (≈ 0.854 µM) | 0.5 (≈ 0.854 µM) | 2 (≈ 3.42 µM) | 1 (≈ 1.71 µM) | > 128 | 0.25 (≈ 0.427 µM) | – |
| CC(C)(O/N=C(\C(=O)N[C@@H]1C(=O)N2C(C(=O)[O-])=C(C[n+]3ccccc3)CS[C@H]12)c1csc(N)n1)C(=O)O [CEFTAZIDIME] | 128 (≈ 234 µM) | 32 (≈ 58.5 µM) | 0.25 (≈ 0.457 µM) | 16 (≈ 29.3 µM) | 1 (≈ 1.83 µM) | 1 (≈ 1.83 µM) | 0.125 (≈ 0.229 µM) | 2 (≈ 3.66 µM) | 0.125 (≈ 0.229 µM) | 0.5 (≈ 0.915 µM) | 1 (≈ 1.83 µM) | – |
| C[C@H]1COc2c(N3CCN(C)CC3)c(F)cc3c(=O)c(C(=O)O)cn1c23.C[C@H]1COc2c(N3CCN(C)CC3)c(F)cc3c(=O)c(C(=O)O)cn1c23.O [LEVOFLOXACIN] | – | – | – | – | – | – | – | – | – | – | – | MIC (Escherichia coli [12]): 0.25 µg/mL; MIC (Citrobacter freundii [13]): 2 µg/mL; MIC (Escherichia coli [14]): 128 µg/mL; MIC (Klebsiella pneumoniae [15]): 16 µg/mL; MIC (Escherichia coli [16]): 16 µg/mL; MIC (Escherichia coli [17]): 2 µg/mL; MIC (Escherichia coli [18]): 0.25 µg/mL |
| GENTAMICIN | > 128 | > 256 | > 128 | > 128 | > 128 | – | 0.125 | – | 16 | > 128 | – | – |
| CO/N=C(\C(=O)N[C@@H]1C(=O)N2C(C(=O)[O-])=C(C[n+]3cccc4c3CCCC4)CS[C@H]12)c1csc(N)n1 [CEFQUINOME] | 64 (≈ 121 µM) | 64 (≈ 121 µM) | 0.06 (≈ 0.114 µM) | 32 (≈ 60.5 µM) | 64 (≈ 121 µM) | 8 (≈ 15.1 µM) | 0.06 (≈ 0.114 µM) | 64 (≈ 121 µM) | 0.06 (≈ 0.114 µM) | 0.25 (≈ 0.473 µM) | 0.25 (≈ 0.473 µM) | – |
| O=C(O)c1cn(C2CC2)c2cc(N3CCNCC3)c(F)cc2c1=O [CIPROFLOXACIN] | – | > 128 | – | 64 (≈ 193 µM) | 4 (≈ 12.1 µM) | – | – | 2 (≈ 6.04 µM) | – | – | – | MIC (Klebsiella pneumoniae [19]): 8 µg/mL (≈ 24.1 µM); MIC (Klebsiella pneumoniae [20]): 2 µg/mL (≈ 6.04 µM); MIC (Escherichia coli [21]): > 128 µg/mL; MIC (Escherichia coli [22]): 64 µg/mL (≈ 193 µM); MIC (Escherichia coli [23]): 64 µg/mL (≈ 193 µM); MIC (Citrobacter freundii [13]): 4 µg/mL (≈ 12.1 µM); MIC (Escherichia coli [24]): 64 µg/mL (≈ 193 µM); MIC (Escherichia coli [14]): > 128 µg/mL; MIC (Klebsiella pneumoniae [25]): 8 µg/mL (≈ 24.1 µM); MIC (Escherichia coli [26]): 64 µg/mL (≈ 193 µM) |
| CCn1cc(C(=O)O)c(=O)c2ccc(C)nc21 [NALIDIXIC ACID] | > 128 | > 128 | 16 (≈ 68.9 µM) | > 128 | 128 (≈ 551 µM) | 16 (≈ 68.9 µM) | 4 (≈ 17.2 µM) | 64 (≈ 276 µM) | 4 (≈ 17.2 µM) | 64 (≈ 276 µM) | 32 (≈ 138 µM) | – |
| CC1(C)S[C@@H]2[C@H](NC(=O)[C@H](N)c3ccccc3)C(=O)N2[C@H]1C(=O)O [AMPICILLIN] | > 128 | > 256 | > 128 | > 128 | > 128 | > 128 | – | > 128 | > 128 | 64 (≈ 183 µM) | > 256 | – |
